Sampled rows, rich in hits. Any-hit rate of the full collection: about 3.7%.
KCNQ1 act: potentiators or activators of KCNQ1 channel, primary screen, cell-based, thallium flux, high-throughput | CHO-K1 KCNQ1, thallium flux FluxOR fluorescence; stronger effect = higher value | B-score at 10 µM | actives 0.35% (n = 310,000) | AID 2648, 2010;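 active means fluorescence ratio B-score, a plate-corrected score, at least three library SD, with initial intensity B-score within 5 SD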
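assay system = CHO-K1 cells stably expressing KCNQ1 | medium = assay buffer, equal DMSO in all wells | timing = 37 °C overnight plating, 90-min dark dye load, 20-min compound pretreatment | measured by = kinetic FluxOR thallium fluorescence, 10-s 1-Hz baseline, 110-s post-stimulus read | measure = fluorescence change relative to baseline, converted to B score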
KCNK9 block: KCNK9 potassium channel inhibitors, primary screen, HEK293 cells, thallium flux; actives 1.2% (n = 310,000); FluxOR thallium flux fluorescence; stronger effect = lower value; B-score at 10 µM; Potassium channel subfamily K member 9 (Homo sapiens), Q9NPC2; AID 488922, 2010;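 active means ratio B-score over 3 SD below the library mean, with starting fluorescence within 5 SD of its mean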;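 further: negative B-score means less thallium flux so channel inhibition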
hERG rescue: hERG rescue from dofetilide block, primary screen, cell-based, CHO-hERG, FluxOR thallium flux, dofetilide IC70; Voltage-gated inwardly rectifying potassium channel KCNH2 (Homo sapiens), Q12809; dofetilide IC70 present; activation (rescue from dofetilide block), less the hit threshold, % at 10 µM; actives 0.51% (n = 310,000);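 active means activation above the mean of controls blocked by dofetilide plus 5 SD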;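 further: thallium influx through hERG after potassium depolarization seen as dye fluorescence rise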
KCNQ1 block: inhibitors of human KCNQ1 channel, primary screen, cell-based, thallium flux, high-throughput | B-score at 10 µM | CHO-K1 KCNQ1, FluxOR thallium flux fluorescence; stronger effect = higher value | actives 1.3% (n = 310,000) | Potassium voltage-gated channel subfamily KQT member 1 (Homo sapiens), P51787;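 active means compounds whose thallium flux B-score, printed positive for inhibition, exceeds three library SD while starting fluorescence stays within three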;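 further: channel opened by potassium depolarization with thallium stimulus after 20 min compound exposure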
Kir21 block: inhibitors of mouse Kir2.1 inward-rectifier potassium channel. HEK293-Kir2.1, FluxOR thallium flux fluorescence; stronger effect = lower value. AID 1672, 2009. B-score at 10 µM. actives 0.85% (n = 310,000). Inward rectifier potassium channel 2 (Mus musculus), P35561;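 active means fluorescence ratio B-score at or below minus 3 SD of library scores, with starting-brightness B-score within 2 SD, cut at about -4.2 in these data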;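 further: channel flux triggered by added potassium and thallium sulfate stimulus; B-score of peak minus minimum fluorescence over baseline after thallium stimulus; more negative B-score means stronger Kir2.1 block with less thallium influx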
KCNK3 block: human KCNK3 channel inhibitors, primary screen, CHO cells, FluxOR thallium flux, B-score | Potassium channel subfamily K member 3 (Homo sapiens), O14649 | FluxOR fluorescence; stronger effect = lower value | B-score at 10 µM | actives 0.84% (n = 340,000) | AID 602410, 2012;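 active means B-score under library mean minus 4 SD, starting fluorescence ratio at most library mean plus 5 SD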;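 further: more negative B-score means stronger inhibition of thallium flux through KCNK3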
Target sequence (O14649 whole entry, looked up): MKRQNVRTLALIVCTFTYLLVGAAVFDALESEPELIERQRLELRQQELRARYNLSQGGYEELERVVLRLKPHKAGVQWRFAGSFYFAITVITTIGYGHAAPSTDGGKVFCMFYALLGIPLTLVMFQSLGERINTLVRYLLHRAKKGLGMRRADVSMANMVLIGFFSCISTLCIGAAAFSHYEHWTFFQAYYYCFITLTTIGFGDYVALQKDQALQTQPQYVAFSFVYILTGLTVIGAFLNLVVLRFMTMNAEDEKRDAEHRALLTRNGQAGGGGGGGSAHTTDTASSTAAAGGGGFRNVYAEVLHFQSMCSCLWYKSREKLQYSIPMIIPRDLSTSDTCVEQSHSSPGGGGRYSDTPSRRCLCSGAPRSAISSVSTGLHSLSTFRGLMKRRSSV
KCNK9 block conf: KCNK9 potassium channel inhibitors, confirmation, HEK293 cells, thallium flux, duplicate. AID 492992, 2010. inhibition, % at 10 µM. actives 43% (n = 4,900). FluxOR thallium flux fluorescence. shares compounds with KCNK9 block;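 active means thallium signal inhibited by more than 5 SD of the compound-free buffer control wells, on both duplicate plates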;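 further: 0% = assay buffer control wells without compound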
Kir21 sel: mouse Kir2.1 channel inhibition, confirmation, selectivity assay for KCNK9 modulator project, cell-based, HEK293, thallium flux; shares compounds with KCNK9 block; AID 492993, 2010; actives 4% (n = 4,900); inhibition, % at 10 µM; Kir2.1 cells, FluxOR thallium flux fluorescence;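 active means thallium signal drop more than 5 SD beyond the mean of the no-compound control wells, seen in both duplicate plates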;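 further: signal is fluorescence rise after thallium addition divided by baseline fluorescence; plate controls were assay buffer only for no effect and full block by chlorpromazine control for full effect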
KCNK9 uninduced: thallium flux in non-induced HEK293 cells, confirmation, counter-screen for KCNK9 inhibitor project, cell-based, second counter screen, non-induced KCNK9-HEK293; shares compounds with KCNK9 block; FluxOR thallium flux; inhibition, % at 10 µM; actives 40% (n = 4,900);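 active means thallium signal drop beyond 5 SD of the untreated control mean, on both duplicate plates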;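 further: plate controls were buffer only IC0 wells for no effect and SID17386958 at its maximal inhibitory level for full effect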
* marks the source's active call; other numbers are inactive results.

COCCCNC(=O)CCc1c(C)nc2c(c(C)nn2-c2ccc(C)cc2)c1C was read as KCNQ1 act inactive, KCNK9 block inactive, hERG rescue -4, KCNQ1 block inactive, Kir21 block -2 and KCNK3 block inactive.
Cc1onc(-c2ccccc2)c1C(=O)OCC(=O)N(CC(C)C)c1c(N)n(Cc2ccccc2)c(=O)[nH]c1=O was read as KCNQ1 act inactive, KCNK9 block inactive, hERG rescue -11, KCNQ1 block inactive, Kir21 block 0.6 and KCNK3 block inactive.
`COc1cc(/C=N/O)cc(Br)c1OC` gave KCNQ1 act inactive, KCNK9 block inactive, hERG rescue -7, KCNQ1 block inactive, Kir21 block 5 and KCNK3 block inactive.
For Cn1nc(-c2ccccc2)c(CN2CCN(c3ncccn3)CC2)c1Cl the results were KCNQ1 act inactive, KCNK9 block inactive, hERG rescue -5, KCNQ1 block inactive, Kir21 block -2.7, KCNK3 block inactive, KCNK9 block conf inactive, Kir21 sel inactive and KCNK9 uninduced inactive.
`COC(=O)[C@]1(CC(C)C)N[C@H](c2ccc(-c3ccc(F)cc3)c(OC)c2)[C@@H]2C(=O)N(C)C(=O)[C@@H]21` gave KCNQ1 act inactive, KCNK9 block -9.1*, hERG rescue -4, KCNQ1 block inactive, Kir21 block 2.4, KCNK3 block inactive, KCNK9 block conf 38%*, Kir21 sel inactive and KCNK9 uninduced 38%*.
`c1ccc(C(c2ccccc2)N2CCN(Cc3nnnn3C3CCCC3)CC2)cc1` gave KCNQ1 act inactive, KCNK9 block -9*, hERG rescue -11, KCNQ1 block inactive, Kir21 block -1.4, KCNK3 block inactive, KCNK9 block conf 41%*, Kir21 sel inactive and KCNK9 uninduced inactive.
`O=C(NCC1CCCO1)c1ccc(-c2ccccc2Cl)o1` (stereo not drawn) gave KCNQ1 act inactive, KCNK9 block inactive, hERG rescue -13, KCNQ1 block inactive, Kir21 block 0.12 and KCNK3 block inactive.
For COc1ccc(CNC(=O)CCC(=O)Nc2nnc(C(F)(F)F)s2)cc1 the results were KCNQ1 act inactive, KCNK9 block inactive, hERG rescue -6, KCNQ1 block inactive, Kir21 block -0.41 and KCNK3 block inactive.
Screening CCc1ccc(Nc2cc(C)nc3ncnn23)cc1 returned KCNQ1 act inactive, KCNK9 block inactive, hERG rescue -8, KCNQ1 block inactive, Kir21 block 2.7 and KCNK3 block inactive.
For CCN(CC(=O)Nc1ccccc1C(F)(F)F)C(=O)c1ccc(N2CCCC2=O)cc1 the results were KCNK3 block inactive.
For CCCCn1c(N)c(N(CC(C)C)C(=O)C2CC(=O)N(Cc3ccco3)C2)c(=O)[nH]c1=O (stereo not drawn) the results were KCNQ1 act inactive, KCNK9 block inactive, hERG rescue -5, KCNQ1 block inactive, Kir21 block 1.4 and KCNK3 block inactive.
`Cn1cc(/C=N/n2cnc3sc4c(c3c2=O)CCCC4)c2ccccc21` gave KCNQ1 act inactive, KCNK9 block inactive, hERG rescue -14, KCNQ1 block inactive, Kir21 block 0.01, KCNK3 block inactive, KCNK9 block conf inactive, Kir21 sel inactive and KCNK9 uninduced inactive.
COc1ccc(S(=O)(=O)N2CCCCCC2)cc1C(=O)N(C)CC(=O)Nc1cc(C)ccc1C was read as KCNQ1 act inactive, KCNK9 block inactive, hERG rescue -3, KCNQ1 block inactive, Kir21 block -2.7 and KCNK3 block inactive.
Cc1ccc(S(=O)(=O)n2c(C)nc3ccccc32)cc1 was read as KCNQ1 act inactive, KCNK9 block inactive, hERG rescue -1, KCNQ1 block inactive, Kir21 block -1.4 and KCNK3 block inactive.
Screening Cc1ccc(C)c(N2CCN(CC3CCCCC3)CC2)c1 returned KCNQ1 act inactive, KCNK9 block inactive, hERG rescue -10, KCNQ1 block inactive, Kir21 block 0.28, KCNK3 block inactive, KCNK9 block conf inactive, Kir21 sel inactive and KCNK9 uninduced inactive.
CC(C)[C@H](NC(=O)[C@@H]1CSC2c3ccccc3C(=O)N21)C(=O)NC1CCCCC1 (stereo partly drawn) was read as KCNQ1 act inactive, KCNK9 block inactive, hERG rescue -5, KCNQ1 block inactive, Kir21 block 0.44 and KCNK3 block inactive.
`CCCN(CC(=O)Nc1ccc(C)cc1Br)CC(=O)Nc1ccc(F)c(F)c1F` gave KCNQ1 act inactive, KCNK9 block -9.9*, hERG rescue -8, KCNQ1 block inactive, Kir21 block -0.46, KCNK3 block inactive, KCNK9 block conf 64%*, Kir21 sel inactive and KCNK9 uninduced 39%*.
`Cc1c(C(=O)Nc2ccc(-c3nnc4n3CCCCC4)cc2)oc2c1ccc1ccccc12` gave KCNQ1 act inactive, KCNK9 block -12*, hERG rescue -8, KCNQ1 block inactive, Kir21 block 1.8, KCNK3 block inactive, KCNK9 block conf inactive, Kir21 sel inactive and KCNK9 uninduced 30%*.
For Cc1c(C(=O)N(C)C2CCCCC2)sc2ncnc(N3CCN(c4ccccc4)CC3)c12 the results were KCNQ1 act inactive, KCNK9 block inactive, hERG rescue -8, KCNQ1 block inactive, Kir21 block 0.17, KCNK3 block inactive, KCNK9 block conf inactive, Kir21 sel inactive and KCNK9 uninduced inactive.
`Cc1ccc(OCCNC(=O)c2cc(C3CC3)nc3c2cnn3C(C)C)cc1` gave KCNK3 block inactive.
